Assay results as given in ChEMBL document CHEMBL3243989, “Antibacterial N-[omega, omega'-bis(alicyclic and aryl)-sec-alkyl]poly(methylene)triamine and -tetramine hydrochloride salts” (J Med Chem, 1979).
Calls of active or inactive are those of the source. The rule behind the calls is not given here.

Key:
[1] = test system: Proteus vulgaris; test: Antibacterial activity against Proteus vulgaris MB838 assessed as growth inhibition at 200 ug/mL; type: functional, organism-based
[2] = test system: Pseudomonas aeruginosa; test: Antibacterial activity against Pseudomonas aeruginosa MB418 assessed as growth inhibition; type: functional
How it was run: (§1)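 MIC (µg/mL) by in vitro growth inhibition in an assay system at pH 7.4. Tetracycline was run routinely to check medium, incubation conditions and inoculum virility.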

[3] = test system: Pseudomonas aeruginosa; test: Antibacterial activity against Pseudomonas aeruginosa MB2245 assessed as growth inhibition; type: functional; how it was run: as §1
[4] = test system: Staphylococcus aureus; test: Antibacterial activity against Staphylococcus aureus MB108 assessed as growth inhibition; type: functional; how it was run: as §1
[5] = test system: Staphylococcus aureus; test: Antibacterial activity against Staphylococcus aureus MB2865 assessed as growth inhibition; type: functional; how it was run: as §1
[6] = test system: Bacillus subtilis; test: Antibacterial activity against Bacillus subtilis MB964 assessed as growth inhibition; type: functional; how it was run: as §1
[7] = test system: Salmonella; test: Antibacterial activity against Salmonella schottmuelleri MB2837 assessed as growth inhibition; type: functional; how it was run: as §1
[8] = test system: Escherichia coli; test: Antibacterial activity against Escherichia coli MB2884 assessed as growth inhibition; type: functional; how it was run: as §1
[9] = test system: Klebsiella aerogenes; test: Antibacterial activity against Klebsiella aerogenes MB1503 assessed as growth inhibition; type: functional; how it was run: as §1
[10] = test system: Bordetella bronchiseptica; test: Antibacterial activity against Bordetella bronchiseptica MB3551 assessed as growth inhibition; type: functional; how it was run: as §1
[11] = test system: Bordetella bronchiseptica; test: Antibacterial activity against Bordetella bronchiseptica MB905 assessed as growth inhibition; type: functional; how it was run: as §1
[12] = test system: Streptococcus pyogenes; test: Antibacterial activity against Streptococcus pyogenes assessed as growth inhibition at 2 to 8 ug/mL; type: functional, organism-based
[13] = test system: Pasteurella multocida; test: Antibacterial activity against Pasteurella multocida MB7 assessed as growth inhibition at 2 to 8 ug/mL; type: functional, organism-based
[14] = test system: Corynebacterium pseudodiphtheriticum; test: Antibacterial activity against Corynebacterium pseudodiphtheriticum assessed as growth inhibition at 2 to 8 ug/mL; type: functional, organism-based

Compound | growth inhibition (GI) [1] | MIC [2] [µg/mL] | MIC [3] [µg/mL] | MIC [4] [µg/mL] | MIC [5] [µg/mL] | MIC [6] [µg/mL] | MIC [7] [µg/mL] | MIC [8] [µg/mL] | MIC [9] [µg/mL] | MIC [10] [µg/mL] | MIC [11] [µg/mL] | growth inhibition (GI) [12] | growth inhibition (GI) [13] | growth inhibition (GI) [14]
Cl.NCCNCCNC(CCC1CCCCC1)CCC1CCCCC1 | inactive | 100 | 100 | 4 | 15 | 4 | 2 | 10 | 8 | 4 | 4 | Active | Active | inactive
Cl.NCCCNCC(O)CNC(CCC1CCCCC1)CCC1CCCCC1 (centres undefined) |  | 20 | 8 | 8 | 15 | 4 | 4 | 8 | 6 | 4 | 4 |  |  | 
CC1(C)C2CCC(C2)C1CCC(CCC1C2CCC(C2)C1(C)C)NCCNCCNCCCN.Cl (centres undefined) | inactive | 60 | 60 | 20 | 6 | 6 | 6 | 10 | 10 | 30 | 6 | Active | Active | inactive
CC1(C)C2CCC(C2)C1CCC(CCC1C2CCC(C2)C1(C)C)NCCNCCCNCCN.Cl (centres undefined) | inactive | 30 | 15 | 6 | 6 | 6 | 6 | 8 | 10 | 6 | 8 | Active | Active | inactive
Cl.NCCCNCCCNC(CCCCC1CCCCC1)CCCCC1CCCCC1 | inactive | 10 | 15 | 10 | 20 | 8 | 6 | 20 | 20 | 4 | 4 | Active | Active | inactive
Cl.NCCCNCCCNC(CCCC1CC=CCC1)CCCC1CC=CCC1 (centres undefined) | inactive | 20 | 15 | 6 | 10 | 4 | 4 | 10 | 6 | 4 | 2 | Active | Active | inactive
CC(C)c1ccc(CCCC(CCCc2ccc(C(C)C)cc2)NCCNCCNCCN)cc1.Cl | inactive | 8 | 80 | 6 | 20 | 4 | 10 | 15 | 60 | 30 | 30 | Active | Active | inactive
CC1(C)C2CCC(C2)C1CCC(CCC1C2CCC(C2)C1(C)C)NCCNCCNCCN.Cl (centres undefined) | inactive | 50 | 30 | 4 | 30 | 4 | 4 | 8 | 8 | 10 | 4 | Active | Active | inactive
CC1(C)C2CCC(C2)C1CCC(CCC1C2CCC(C2)C1(C)C)NCCCNCCCN.Cl (centres undefined) | inactive | 8 | 10 | 4 | 10 | 4 | 4 | 8 | 4 | 4 | 4 | Active | Active | inactive
CC1(C)C2CCC(C2)C1CCC(CCC1C2CCC(C2)C1(C)C)NCCNCCN.Cl (centres undefined) | inactive | 200 | > 200 | 6 | 6 | 6 | 50 | 4 | 10 | 4 | 4 | Active | Active | inactive
CC1(C)C2CCC(C2)C1CCC(CCC1C2CCC(C2)C1(C)C)NCCCNCCNCCCN.Cl (centres undefined) | inactive | 30 | 15 | 4 | 8 | 4 | 4 | 30 | 15 | 4 | 4 | Active | Active | inactive
CC(C)(C)c1ccc(CCC(CCc2ccc(C(C)(C)C)cc2)NCCCNCCCN)cc1.Cl | inactive | 8 | 15 | 6 | 15 | 2 | 4 | 6 | 15 | 4 | 4 | Active | Active | inactive
Cc1ccc(CCC(CCc2ccc(C)cc2)NCCCNCCCN)cc1.Cl | inactive | 60 | 40 | 30 | 50 | 4 | 10 | 50 | 15 | 6 | 4 | Active | Active | inactive
CC(C)c1ccc(CCC(CCc2ccc(C(C)C)cc2)NCCNCCNCCN)cc1.Cl | inactive | 40 | 60 | 6 | 30 | 6 | 4 | 30 | 40 | 15 | 8 | Active | Active | inactive
CC(C)C1CCC(CCC(CCC2CCC(C(C)C)CC2)NCCCNCCCN)CC1.Cl (centres undefined) | inactive | 60 | 60 | 20 | 40 | 6 | 20 | 50 | 50 | 10 | 10 | Active | Active | inactive
CC(C)c1ccc(CCC(CCc2ccc(C(C)C)cc2)NCCCNCCCN)cc1.Cl | inactive | 10 | 10 | 8 | 8 | 4 | 4 | 8 |  | 4 | 4 | Active | Active | inactive
